This assay addresses T1, Renin (Homo sapiens, UniProt P00797).
T1 sequence (P00797 whole entry): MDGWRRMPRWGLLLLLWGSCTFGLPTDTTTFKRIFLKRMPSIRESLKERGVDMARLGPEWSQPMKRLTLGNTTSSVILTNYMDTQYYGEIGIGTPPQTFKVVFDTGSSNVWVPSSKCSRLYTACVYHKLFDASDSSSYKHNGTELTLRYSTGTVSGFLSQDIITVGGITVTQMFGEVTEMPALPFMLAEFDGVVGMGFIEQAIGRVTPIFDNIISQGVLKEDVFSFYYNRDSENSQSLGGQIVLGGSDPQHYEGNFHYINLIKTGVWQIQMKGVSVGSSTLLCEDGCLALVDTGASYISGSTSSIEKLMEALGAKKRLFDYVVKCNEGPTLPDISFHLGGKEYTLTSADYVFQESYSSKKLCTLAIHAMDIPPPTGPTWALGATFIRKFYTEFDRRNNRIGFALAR
As to the kind of experiment: Compound was evaluated for the inhibition of human plasma renin at pH 7.4. The class given is cell-free. The gist of the method:
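Human plasma renin activity measured by radioimmunoassay of generated angiotensin I, run in phosphate buffer at pH 7.4 and 37 °C. IC50 is the mean of three determinations.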
For orientation: IC50 means the midpoint of a concentration-inhibition curve. High values mean a need for much substance, low ones inhibition by little substance. For `CCCCNC(=O)[C@@H](C[C@H](O)[C@H](CC1CCCCC1)NC(=O)[C@H](CCCC)NC(=O)C(Cc1ccccc1)NC(=O)OC(C)(C)C)C(C)C` (stereo not given in full), the IC50 was 2.1 nM.

`CCCCNC(=O)[C@@H](C[C@H](O)[C@H](CC1CCCCC1)NC(=O)[C@H](CCCC)N1CC[C@H](c2ccccc2)[C@H](NC(=O)OC(C)(C)C)C1=O)C(C)C` displayed an IC50 of 134 nM. This IC50 is about 64-fold higher than that of the compound before. `CCCCNC(=O)[C@@H](C[C@H](O)[C@H](CC1CCCCC1)NC(=O)[C@H](CCCC)NC(=O)C(Cc1ccccc1)NC(C)=O)C(C)C` (stereo not given in full) had an IC50 of 0.84 nM. Turning to `CCCCNC(=O)[C@@H](C[C@H](O)[C@H](CC1CCCCC1)NC(=O)[C@H](CCCC)N1CC[C@H](c2ccccc2)[C@H](NC(C)=O)C1=O)C(C)C`, the IC50 was found to be 21 nM. As for `CCCCNC(=O)[C@@H](C[C@H](O)[C@H](CC1CCCCC1)NC(=O)[C@H](CCCC)N1CC[C@@H](c2ccccc2)[C@H](NC(=O)OC(C)(C)C)C1=O)C(C)C`, the IC50 was found to be 5910 nM.

`CCCCNC(=O)[C@@H](C[C@H](O)[C@H](CC1CCCCC1)NC(=O)[C@H](CCCC)N1Cc2ccccc2C[C@H](N)C1=O)C(C)C` returned an IC50 of 2040 nM. Take `CCCCNC(=O)[C@@H](C[C@H](O)[C@H](CC1CCCCC1)NC(=O)[C@H](CCCC)N1Cc2ccccc2C[C@H](NC(C)=O)C1=O)C(C)C`: half-maximal inhibition (IC50) required 210 nM. `CCCCNC(=O)[C@@H](C[C@H](O)[C@H](CC1CCCCC1)NC(=O)[C@H](CCCC)N1Cc2ccccc2C[C@H](N2C(=O)c3ccccc3C2=O)C1=O)C(C)C` had a half-inhibitory concentration (IC50) of over 20000 nM. Take `CCCCNC(=O)[C@@H](C[C@H](O)[C@H](CC1CCCCC1)NC(=O)[C@H](CCCC)NC(=O)C(Cc1ccccc1)N1C(=O)c2ccccc2C1=O)C(C)C` (stereo not given in full): the IC50 is 87 nM. That is a double-digit nanomolar value. Regarding `CCCCNC(=O)[C@@H](C[C@H](O)[C@H](CC1CCCCC1)NC(=O)[C@H](CCCC)N1Cc2ccccc2C[C@H](NC(=O)OC(C)(C)C)C1=O)C(C)C`, the half-maximal inhibitory concentration (IC50) came to 1730 nM.

Source of the values: ChEMBL document CHEMBL1125389, “Synthesis and use of 3-amino-4-phenyl-2-piperidones and 4-amino-2-benzazepin-3-ones as conformationally restricted phenylalanine isosteres in renin inhibitors” (J Med Chem, 1992).
